Data on 4 molecules can be found in PMC10841594 (Cell chemical biology, 2023).

The subject of data set [1] is luciferase-expressing PDA and colon cancer cell lines. Briefly: Cellular bioluminescence assays with FAC, BPY or hepcidin pre-treatment. The data set is classed as cell-based. An outline of the steps:
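Cells stably expressing firefly/Renilla luciferase (lentiviral, puromycin-selected) in DMEM with 10% FBS, plated to reach 75% confluence and assayed two days after plating. Serum-free DMEM with FAC for 60 min at 37 °C, optionally BPY for 30 min. Hepcidin-25 (1, 2, 4 µg/mL) given 16 h beforehand. Probe at 75 µM in Ca/Mg-free HBSS for 25 min, IVIS imaging at 30 min. D-luciferin (25 µM, 5 min) control.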

Another data set relates to MIA PaCa-2 tumors. Kind of data set: Dual-reporter orthotopic PDA xenograft imaging with FeAL-1. The data set is classed as in vivo, mouse.
A further data set relates to SW1990 tumors. Described as above. The data set is classed as in vivo, mouse.
Another data set deals with FC1245 tumors. The data set is described as above. The data set is classed as in vivo, mouse.
For a further data set, the system named is ferroportin. Kind of data set: Immunohistochemical staining for ferroportin. Type of data set: in vivo, mouse. The following applies: for ferroportin staining in liver vs untreated controls: livers of the mice imaged with FeAL-1. An outline of the steps:
(§1)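 Tissues fixed in 4% paraformaldehyde, paraffin-embedded and cut into 4-µm sections. Liver, heart and tumor sections stained with anti-4-HNE (1:500) or anti-ferroportin (1:500). Liver and heart came from imaged mice: untreated, hepcidin 50 µg/mouse/day for 3 days, or doxorubicin 10 mg/kg IP once 5 days prior. Staining intensity quantified by IHC Profiler in ImageJ (liver/heart n=3 per condition).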

Another data set relates to 4-hydroxynonenal (4-HNE). Kind of data set: Immunohistochemical staining for 4-HNE. The data set is classed as in vivo, mouse. An outline of the steps: as §1
Data set [2] can be described thus: Cell-free metal selectivity assay. Type of data set: biochemical.
In the next data set the test system is non-heme iron. The following applies: DOX-treated mice, ex vivo methodology ref 16; cited from earlier work.
The nature of data set [3]: Storage stability of FeAL-1 powder. The data set is classed as physicochemical. The following applies: stored as a powder at −20 °C under argon.
A short description of data set [4]: UPLC-MS Fe2+-fragmentation assay. An outline of the steps:
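Test compound at 40 µM final in 50 mM Tris-HCl pH 7.4/DMSO (9:1) with sodium ascorbate and ascorbic acid, each 2 mM final. Held 1 min at 37 °C, then sampled as the hemin-free control. Hemin added to 400 µM final and the mixture stirred at 37 °C. Aliquots taken at set time points over 62 min and analysed by UPLC-MS with UV at 303 nm.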

The test system of another data set is MiaPaca2-luc cells. Briefly: Cellular assay comparing FeAL-1 and ICL-1 response. The data set is classed as cell-based, human. The following applies: 20 μM probe, FAC 2 hours, imaged after 15 min.
Another data set deals with SW-1990-luc cells. Kind of data set: Cellular assay comparing FeAL-1 and ICL-1 response. The following applies: 20 μM probe, FAC 2 hours, imaged after 15 min. Type of data set: cell-based, human.
Data set [5] is described as follows: Pharmacokinetic study, plasma LC-MS/MS. Type of data set: in vivo, C57BL6 mice. The following applies: C57BL/6, mouse, ip, 20 mg/kg. An outline of the steps: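 Healthy C57BL/6 mice received a single IP dose at 20 mg/kg (2.5 mL/kg; 15 mice per group). Composite plasma sampling, n=3 per timepoint: orbital bleed under isoflurane at 5, 10, 15, 30 and 45 min, then terminal vena cava bleed under CO2 at 1, 2, 3, 4 and 7 h. Blood collected into EDTA and centrifuged to plasma.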

The mark [6] stands for this setting: hepcidin 50 μg/mouse for three days.
[7] abbreviates: untreated tumor-bearing mice, FeAL-1 36 mg/kg IP.

As for “hepcidin: hepatic peptide hormone, negative regulator of the iron export protein ferroportin”, the “effect of hepcidin pre-treatment on FeAL-1 signal” value in data set [1] (hepcidin 1, 2 and 4 μg/mL, 16 hours, FeAL-1 75 μM) is reported as “corresponding increase in FeAL-1 signal across all cell lines”. In the data set on MIA PaCa-2 tumors (setting [6]), the “FeAL-1 Fluc/Rluc response after hepcidin pre-treatment” value is recorded as ~ 5 and the “FeAL-1 Fluc/Rluc response, hepcidin-treated vs untreated controls” value is given as 2–3 fold. Further, in the data set on SW1990 tumors (setting [6]), the “FeAL-1 Fluc/Rluc response after hepcidin pre-treatment” value is reported as ~ 5 and the “FeAL-1 Fluc/Rluc response, hepcidin-treated vs untreated controls” value is 2–3 fold. In addition, the “effect of hepcidin treatment on tumor LIP” value in the data set on FC1245 tumors (setting [6]) is given as “measurably increased LIP in FC1245 tumors”. Further, the “tumoral ferroportin expression vs untreated control animal” value in the data set with ferroportin (FC1245 tumors, single comparison) is reported as “decreased tumoral ferroportin expression”. Further, the “ferroportin staining in liver vs untreated controls” value in the data set with ferroportin is listed as “reduced ferroportin staining”. For the same molecule, the “4-HNE staining of tumors, treated vs untreated controls” value with 4-hydroxynonenal (4-HNE) (FC1245 tumors) was “not significantly different”. Further, in the data set on 4-hydroxynonenal (4-HNE), the “4-HNE staining in heart tissue vs untreated controls” value is reported as “but not hepcidin-treated mice, showed increased 4-HNE staining” and the “4-HNE staining in liver vs control group” value is recorded as “increased staining for 4-HNE”.
For the molecule `O=C(O)[C@H]1CSC(c2nc3ccc(O)cc3s2)=N1` [D-luciferin], the “luminescent response of D-luciferin with increasing Fe^2+” value in data set [2] (control experiment, D-luciferin instead of FeAL-1) was “not affected by increasing concentrations of Fe^2+”.
For the molecule `COc1cccc2c1C(=O)c1c(O)c3c(c(O)c1C2=O)C[C@@](O)(C(=O)CO)C[C@@H]3O[C@H]1C[C@H](N)[C@H](O)[C@H](C)O1` [DOX, doxorubicin], the “ferroportin staining in liver vs untreated controls” value with ferroportin is “reduced ferroportin staining”. In the data set on 4-hydroxynonenal (4-HNE), the “4-HNE staining in heart tissue vs untreated controls” value is “increased 4-HNE staining” and the “4-HNE staining in liver vs control group” value is recorded as “increased staining for 4-HNE”. Further, the “elevation of non-heme iron in liver, spleen, kidneys and blood” value in the data set on non-heme iron was ≤ 2 fold.
One may read the Cmax as the maximum level reached in the sampled fluid or tissue. One may read the Tmax as the time from dosing to the highest level. On to `CN(CCN(C)C(=O)O[C@@H]1CCC[C@]2(C1)OOC1(O2)C2CC3CC(C2)CC1C3)C(=O)Oc1ccc2nc(C3=N[C@@H](C(=O)O)CS3)sc2c1` (stereo partly drawn) [FeAL-1, (S)-2-(6-(((2-(((((R,R)-dispiro[adamantane-2,3’-[1,2,4]trioxolane-5’,1’’-cyclohexan]-3’’-yl)oxy)carbonyl)(methyl)amino)ethyl)(methyl)carbamoyl)oxy)benzo[d]thiazol-2-yl)-4,5-dihydrothiazole-4-carboxylic acid], for which the stability on storage entry in data set [3] was “stable over several months”. The “stability in assay media lacking hemin” value in data set [4] (control without hemin) is reported as “stable in assay media lacking hemin”. Besides, in [4] (reaction media containing ferrous hemin, 37 °C), the “time point by which FeAL-1 is completely consumed” value was ≤ 1 min. Also, the “time point at which released D-luciferin is detected” value in data set [4] (reaction media containing ferrous hemin, second time point) came to 12 min. In addition, the “luminescence response with Fe^2+ as ferrous ammonium sulfate (FAS)” value in [2] (2.5 μM FeAL-1, 2 hours incubation, then 10 μg/mL luciferase) is recorded as “robust luminescence response”. Also, the “iron-dependent luminescent response compared with ICL-1” value in the data set on MiaPaca2-luc cells and in the data set on SW-1990-luc cells was “stronger iron-dependent luminescent response from FeAL-1 than from ICL-1” in each case. Moreover, in data set [1] (larger panel of cell lines), the “bioluminescent signal in response to FAC supplementation” value is given as “robust bioluminescent signal”. In [1] (with or without FAC), the “bioluminescence response with BPY iron chelator treatment” value is reported as “expected reduction in bioluminescence response”. For the same molecule, the concentration in data set [5] peaked (Cmax) at 5.91 µM. The time of peak concentration (Tmax) in data set [5] stood at 1 h. Besides, the “normalized FeAL-1 Fluc/Rluc response” value is on record as ~ 2.1 in the data set on MIA PaCa-2 tumors (setting [7]), ~ 1.7 with SW1990 tumors (setting [7]) and ~ 0.7 in the data set on FC1245 tumors (setting [7]). Also, the “normalized luminescence signal in tumor relative to healthy liver” value in the data set with MIA PaCa-2 tumors (vs livers of non-tumor bearing mice) is given as ~ 10 fold.
